The results in this text go back to ChEMBL document CHEMBL3860039, “Structure-Activity Relationship and Signaling of New Chimeric CXCR4 Agonists” (J Med Chem, 2016).

What all share (format): cell-based
The target of assay [1] is T1, C-X-C chemokine receptor type 4 (Homo sapiens, UniProt P61073). Nature of the assay: Displacement of [125I]-CXCL12 from HA-tagged human recombinant CXCR4 expressed in HEK293 cells incubated for 1 hr by gamma-radiation counting analysis. In general terms: Loss of bound radioactivity is the signal in a displacement assay; it reports binding, not function.
Assay [2] has as its target T1, C-X-C chemokine receptor type 4. The assay is described as follows: Agonist activity at CXCR4 in human REH cells assessed as induction of chemotaxis incubated for 3 hrs by transwell migration assay. In a few lines:
(§1)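 REH acute lymphoblastic B-cell leukaemia cells washed in RPMI; 100 000 cells in RPMI + 0.2% BSA seeded on top of 5 μm pore polycarbonate transwell, peptide dilutions in same medium in bottom chamber; 3 h, 37 °C, 5% CO2. Migrated cells in lower chamber counted by automated counter, expressed as % of seeded cells; peak = concentration giving maximal migration. Three experiments in triplicate.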

Assay [3] shares this target. The assay is described as follows: Agonist activity at HA-tagged human CXCR4 receptor expressed in HEK293 cells co-transfected with Galphai1-91-RlucII, Gbeta1, and GFP10-G-gamma1 incubated for 7 mins by Galpha1 protein activation-based BRET assay. The gist of the method: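 HEK293 cells (3 × 10^6 per 100 mm dish) co-transfected via polyethylenimine with HA-hCXCR4 plus Gαi1-91-RlucII, Gβ1, GFP10-Gγ1; replated at 24 h, 100 000 cells/well. At 48 h, washed in HBSS/0.1% BSA, exposed to ligand 10−12 to 10−5 M for 7 min, then coelenterazine-400A 5 μM final; BRET2 515/400 nm ratio. EC50 (Gαi dissociation) and Emax from three experiments in triplicate.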

The target is the same in assay [4]. Nature of the assay: Agonist activity at CXCR4 in human REH cells assessed as optimal concentration causing maximum induction of chemotaxis incubated for 3 hrs by transwell migration assay. In a few lines: as §1

Structures are written as SMILES.

The term IC50 denotes the concentration that inhibits the measured activity by half. In general, EC50 refers to the midpoint of the concentration-response curve. A low value points to a more potent agent. Usually Emax stands for the size of the effect at its maximum, as opposed to the concentration needed.

T1 sequence (P61073 whole entry): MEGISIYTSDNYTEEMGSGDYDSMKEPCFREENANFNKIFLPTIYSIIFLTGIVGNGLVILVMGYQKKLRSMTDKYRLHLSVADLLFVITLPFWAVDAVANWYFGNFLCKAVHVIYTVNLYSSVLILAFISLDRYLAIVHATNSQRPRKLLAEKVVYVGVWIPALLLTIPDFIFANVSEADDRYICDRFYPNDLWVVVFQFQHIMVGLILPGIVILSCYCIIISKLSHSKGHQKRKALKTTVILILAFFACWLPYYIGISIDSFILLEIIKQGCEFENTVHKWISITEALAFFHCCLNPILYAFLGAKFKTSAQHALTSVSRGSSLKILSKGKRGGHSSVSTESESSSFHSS

For `CC(C)C[C@H](NC(=O)[C@H](CO)NC(=O)[C@@H](NC(=O)[C@@H]1CCCN1C(=O)[C@@H](N)CCCCN)C(C)C)C(=O)N[C@@H](CO)C(=O)N[C@@H](Cc1ccc(O)cc1)C(=O)N[C@@H](CCCNC(=N)N)C(=O)N[C@@H](C)C(=O)N[C@@H](C)C(=O)NCCCC[C@H](NC(=O)[C@@H]1CSSC[C@H](NC(=O)[C@H](Cc2ccc3ccccc3c2)NC(=O)[C@H](CCCNC(=N)N)NC(=O)[C@@H](N)CCCNC(=N)N)C(=O)N[C@@H](Cc2ccc(O)cc2)C(=O)N[C@@H](CCCNC(=N)N)C(=O)N[C@@H](CCCCN)C(=O)N[C@H](CCCCN)C(=O)N2CCC[C@H]2C(=O)N[C@@H](Cc2ccc(O)cc2)C(=O)NC(CCCNC(=N)N)C(=O)N[C@@H](CCCNC(=N)N)C(=O)N1)C(=O)O` (stereo not given in full), in assay [1], the IC50 turned out to be 137 nM. Also, the %max in assay [2] amounted to 19%. Also, in assay [3], a half-maximal response (EC50) required 111 nM and the maximum response (Emax) amounted to 21%. Moreover, in assay [4], the Activity was 1000 nM.

As for `CC(C)C[C@H](NC(=O)[C@H](CO)NC(=O)[C@@H](NC(=O)[C@@H]1CCCN1C(=O)[C@@H](N)CCCCN)C(C)C)C(=O)N[C@@H](C)C(=O)N[C@@H](Cc1ccc(O)cc1)C(=O)N[C@@H](CCCNC(=N)N)C(=O)N[C@@H](CO)C(=O)N[C@@H](C)C(=O)NCCCC[C@H](NC(=O)[C@@H]1CSSC[C@H](NC(=O)[C@H](Cc2ccc3ccccc3c2)NC(=O)[C@H](CCCNC(=N)N)NC(=O)[C@@H](N)CCCNC(=N)N)C(=O)N[C@@H](Cc2ccc(O)cc2)C(=O)N[C@@H](CCCNC(=N)N)C(=O)N[C@@H](CCCCN)C(=O)N[C@H](CCCCN)C(=O)N2CCC[C@H]2C(=O)N[C@@H](Cc2ccc(O)cc2)C(=O)N[C@@H](CCCNC(=N)N)C(=O)N[C@@H](CCCNC(=N)N)C(=O)N1)C(=O)O`, in assay [1], the IC50 worked out at 368 nM. In addition, in assay [2], the %max stood at 11.4%. In assay [3], this compound returned an EC50 of 144 nM and a maximal response (Emax) of 19%. In assay [4], the Activity stood at 10000 nM.

Turning to `CC(C)C[C@H](NC(=O)[C@H](CO)NC(=O)[C@H](Cc1ccc(C(=O)c2ccccc2)cc1)NC(=O)[C@@H]1CCCN1C(=O)[C@@H](N)CCCCN)C(=O)N[C@@H](CO)C(=O)N[C@@H](Cc1ccc(O)cc1)C(=O)NCCOCCOCCOCCC(=O)NCCCC[C@H](NC(=O)[C@@H]1CSSC[C@H](NC(=O)[C@H](Cc2ccc3ccccc3c2)NC(=O)[C@H](CCCNC(=N)N)NC(=O)[C@@H](N)CCCNC(=N)N)C(=O)N[C@@H](Cc2ccc(O)cc2)C(=O)N[C@@H](CCCNC(=N)N)C(=O)N[C@@H](CCCCN)C(=O)N[C@H](CCCCN)C(=O)N2CCC[C@H]2C(=O)N[C@@H](Cc2ccc(O)cc2)C(=O)N[C@@H](CCCNC(=N)N)C(=O)N[C@@H](CCCNC(=N)N)C(=O)N1)C(=O)O`, the IC50 in assay [1] was found to be 112 nM. In addition, the %max in assay [2] was found to be 40%. Further, in assay [3], the EC50 is 207 nM and the Emax was 75%. In addition, the Activity in assay [4] was determined as 100 nM.

In the case of `CC(C)C[C@H](NC(=O)[C@H](CO)NC(=O)[C@H](C)NC(=O)[C@@H]1CCCN1C(=O)[C@@H](N)CCCCN)C(=O)N[C@@H](CO)C(=O)N[C@@H](Cc1ccc(O)cc1)C(=O)N[C@@H](CCCNC(=N)N)C(=O)N[C@@H](CO)C(=O)N[C@@H](C)C(=O)NCCCC[C@H](NC(=O)[C@@H]1CSSC[C@H](NC(=O)[C@H](Cc2ccc3ccccc3c2)NC(=O)[C@H](CCCNC(=N)N)NC(=O)[C@@H](N)CCCNC(=N)N)C(=O)N[C@@H](Cc2ccc(O)cc2)C(=O)N[C@@H](CCCNC(=N)N)C(=O)N[C@@H](CCCCN)C(=O)N[C@H](CCCCN)C(=O)N2CCC[C@H]2C(=O)N[C@@H](Cc2ccc(O)cc2)C(=O)N[C@@H](CCCNC(=N)N)C(=O)N[C@@H](CCCNC(=N)N)C(=O)N1)C(=O)O`, in assay [1], the concentration for half-maximal inhibition (IC50) is 56 nM. Also, the %max in assay [2] stood at 30%. In assay [3], this compound gave a concentration giving a half-maximal response (EC50) of 92 nM and an Emax of 50%. For the same compound, the Activity in assay [4] amounted to 10 nM.

As to `CC(C)C[C@H](NC(=O)[C@H](CO)NC(=O)[C@H](Cc1ccc2ccccc2c1)NC(=O)[C@@H]1CCCN1C(=O)[C@@H](N)CCCCN)C(=O)N[C@@H](CO)C(=O)N[C@@H](Cc1ccc(O)cc1)C(=O)N[C@@H](CCCNC(=N)N)C(=O)N[C@@H](CO)C(=O)N[C@@H](C)C(=O)NCCCC[C@H](NC(=O)[C@@H]1CSSC[C@H](NC(=O)[C@H](Cc2ccc3ccccc3c2)NC(=O)[C@H](CCCNC(=N)N)NC(=O)[C@@H](N)CCCNC(=N)N)C(=O)N[C@@H](Cc2ccc(O)cc2)C(=O)N[C@@H](CCCNC(=N)N)C(=O)N[C@@H](CCCCN)C(=O)N[C@H](CCCCN)C(=O)N2CCC[C@H]2C(=O)N[C@@H](Cc2ccc(O)cc2)C(=O)N[C@@H](CCCNC(=N)N)C(=O)N[C@@H](CCCNC(=N)N)C(=O)N1)C(=O)O`, the IC50 in assay [1] came to 64 nM. Moreover, the %max in assay [2] amounted to 47%. In assay [3], this compound yielded an EC50 of 152 nM and a maximum response (Emax) of 43%. In addition, in assay [4], the Activity turned out to be 10 nM.

In the case of `CC(C)C[C@H](NC(=O)[C@H](CO)NC(=O)[C@H](Cc1ccc(C(=O)c2ccccc2)cc1)NC(=O)[C@@H]1CCCN1C(=O)[C@@H](N)CCCCN)C(=O)N[C@@H](CO)C(=O)N[C@@H](Cc1ccc(O)cc1)C(=O)N[C@@H](CCCNC(=N)N)C(=O)N[C@@H](CO)C(=O)N[C@@H](C)C(=O)NCCCC[C@H](NC(=O)[C@@H]1CSSC[C@H](NC(=O)[C@H](Cc2ccc3ccccc3c2)NC(=O)[C@H](CCCNC(=N)N)NC(=O)[C@@H](N)CCCNC(=N)N)C(=O)N[C@@H](Cc2ccc(O)cc2)C(=O)N[C@@H](CCCNC(=N)N)C(=O)N[C@@H](CCCCN)C(=O)N[C@H](CCCCN)C(=O)N2CCC[C@H]2C(=O)N[C@@H](Cc2ccc(O)cc2)C(=O)N[C@@H](CCCNC(=N)N)C(=O)N[C@@H](CCCNC(=N)N)C(=O)N1)C(=O)O`, the IC50 in assay [1] is 59 nM. For the same compound, the %max in assay [2] amounted to 72%. In assay [3], this compound showed a half-maximal effective concentration (EC50) of 52 nM and a maximal effect (Emax) of 75%. Also, the Activity in assay [4] came to 10 nM.
